CHOP inhibitor: inhibitors of CHOP promoter induction, primary screen, cell-based, unfolded protein response, luciferase reporter. CHO-K1 CHOP-promoter luciferase, tunicamycin-induced, 15-18 h. inhibition, % at 10 µM. hit rate 3.8% among 220,000;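 active means compounds that reduced the stress-induced luciferase reporter signal by more than about 70% of percent inhibition, limit read from the data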;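 further: 0% = tunicamycin plus vehicle and 100% = wells without tunicamycin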
UPR CHOP act: activators of apoptotic CHOP UPR arm, primary screen, cell-based, CHO-CHOP luciferase reporter, luminescence, uHTS; UPR activation; percent of tunicamycin response over DMSO baseline; activation, % at 10 µM; hit rate 0.34% among 330,000;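 active means at 10 µM dose, activation of 40% or more, normalized to positive control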;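 further: 100% = tunicamycin at 10 µg/mL and 0% = DMSO alone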
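measured by = luciferase luminescence | assay system = CHO-CHOP cells, stable luciferase reporter of PERK-eIF2a-CHOP signalling | amount = 500 reporter cells seeded per well | timing = 6 h compound exposure at 37 °C after overnight seeding | controls = positive tunicamycin 10 µg/mL, negative DMSO alone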
T cruzi repl: inhibitors of intracellular T. cruzi growth, primary screen, luminescence, NIH3T3 host cells. T. cruzi beta-gal in NIH3T3, 90 h. inhibition, % (concentration not given with the values). hit rate 1.4% among 300,000. AID 1885, 2009;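 active means mean inhibition across valid replicates above about 55%, limit read from the data; inconclusive means mean below that limit but half or more replicates reach it; inactive means mean below it, under half of replicates reach it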;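 further: signal also drops with host cell toxicity which is not excluded here; 0% = plate median of DMSO wells and 100% = zero luminescence signal; higher percent means less beta-gal luminescence so fewer parasites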
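assay system = mouse NIH/3T3 fibroblasts infected with β-gal-expressing T. cruzi Tulahuen C4 | input = 5,000 NIH/3T3 host cells per well | buffer or medium = DMEM plus 2% FBS | timing = 3 h host attachment, then at least 90 h co-culture | measured by = GalScreen luminescence, 60 min | evaluation = luminescence reflecting intracellular parasite burden, expressed as percent inhibition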
XBP1 UPR activ: activators of adaptive XBP1 UPR arm, primary screen, cell-based, CHO-XBP1 luciferase reporter, luminescence, uHTS. IRE1-XBP1 UPR activation; percent of tunicamycin response, DMSO as zero. activation, % at 20 µM. hit rate 0.33% among 330,000;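 active means versus positive control, 20 µM dose yields 30% or more activation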;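 further: 100% = tunicamycin at 10 µg/mL and 0% = DMSO only wells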
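Signal: luciferase luminescence; Assay system: CHO-XBP1 luciferase reporter cells; Amount: one thousand reporter cells per well; Dosing: 20 µM single concentration, DMSO 1%; Benchmarks: high control tunicamycin 10 µg/mL final, low control DMSO vehicle only; Schedule: 6 h compound exposure at 37 °C, 5% CO2; Evaluation: percent activation relative to tunicamycin reference.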
Lmaj promast: Leishmania major promastigote growth inhibition, primary screen; Leishmania major promastigotes, resazurin fluorescence viability; hit rate 9% among 200,000; inhibition, % at 10 µM; in the data active means inhibition above about 50%;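 further: promastigotes grown with compound for 44 hours at 28 °C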
Dynein transport: inhibitors of GR-EGFP nuclear translocation, primary screen, dynein cargo transport inhibitor project, imaging, high-content, 3617.4 mouse cells. test concentration mostly 20 µM; stimulated with dexamethasone, 1 µM; stronger effect = lower value. z-score, hits read low. hit rate 0.47% among 220,000. AID 1381, 2008;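 active means plate z-score of nuclear minus cytoplasmic receptor signal below a set negative limit, without overly bright fluorescence or cell loss, cut at about -3.5 in these data, passing the limit was not always enough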;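 further: z-score of nuclear minus cytoplasmic ring GR-EGFP intensity difference per well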
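medium = tetracycline-free induction medium containing charcoal-stripped FBS | probe or stimulus = dexamethasone, 1.0 µM final | timing = 48 h induction, then 1 h compound, then 30 min agonist, 37 °C | detection = automated 10x imaging of fixed Hoechst-stained cells | read-out basis = nuclear versus cytoplasmic GR-EGFP signal, averaged per well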
Dynein inh conf: dynein cargo transport inhibitors, GR-EGFP translocation, confirmation, imaging, high-content imaging, GR-EGFP cells; shares compounds with Dynein transport; 3617.4 GR-EGFP nuclear translocation imaging, dexamethasone-induced; calls only at 20 µM; hit rate 69% among 1,000;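 active means inhibition of receptor movement into the nucleus at or above a set limit in both runs, with normal cell brightness and cell count; inconclusive means limit reached in only one run, brightness and count normal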;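 further: dexamethasone at 1 µM final in well for 30 min; nuclear minus cytoplasmic GR-EGFP mean intensity difference in channel 2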
The depositor's hits bear a star; i = inactive; u = inconclusive; x = no result shown; + = active, no number. The full list was thinned out, with hits kept by preference.

SMILES	CHOP inhibitor	UPR CHOP act	T cruzi repl	XBP1 UPR activ	Lmaj promast	Dynein transport	Dynein inh conf
COc1cccc(CN2CC(C(=O)NCCc3ccccc3C(F)(F)F)CCC2=O)c1 (stereo unspecified)	x	0	7	-1	x	x	x
CCCN(CCC)C(=O)c1ccc2nc(-c3ccc(OC)c(OC)c3)c(-c3ccc(OC)c(OC)c3)nc2c1	x	4	u	0	x	x	x
OCCC1CN(Cc2ccc(Oc3ncccn3)cc2)CCN1C1CCCCC1 (stereo unspecified)	1	-2	-4	-1	x	0.52	x
CCOC(=O)c1nnn(-c2nonc2-n2cccc2)c1CN1CCC(C)CC1	60	5	17	1	3	-0.71	x
COc1ccc(N=CC2=C(Nc3ccc(OC)cc3)c3c(C)nn(-c4ccccn4)c3CC2)cc1	x	59*	x	6	100*	-4.3	i
O=C(NCc1ccccc1)Nc1cccn(Cc2ccc(F)cc2)c1=O	21	1	-4	-1	3	1.9	x
O=C(COC(=O)C1CCC1)NCCc1ccc(Cl)cc1Cl	x	2	-25	-6	x	x	x
Cc1cc(NC(=O)CCSc2nc(-c3ccco3)cc(C(F)(F)F)n2)no1	0	-1	26	2	-2	-0.38	x
COc1ccc(NC(=O)CNC(=O)C2CCCCC2)cc1OC	x	0	x	0	x	x	x
CCc1ccccc1NC(=O)CN(C)C(=O)Cn1ncc(Cl)c(Cl)c1=O	-110	x	16	x	44	-3.7*	+
CN1CCN(S(=O)(=O)c2ccc(Sc3nnnn3-c3ccccc3)c([N+](=O)[O-])c2)CC1	107*	25	-20	-8	100*	-3.5*	+
O=C1ON=C(c2ccccc2)/C1=C\c1ccco1	-13	3	-7	11	x	-4.4*	+
CC(=O)N1CCN(C(=O)c2ccc(Cl)c(S(=O)(=O)N3CCCCCC3)c2)CC1	x	-2	x	-3	x	x	x
Cc1cccn2c(=O)c(C=O)c(Cl)nc12	-4	-2	-14	0	x	-5.9*	+
Cc1cccc(C(=O)NC(=S)NNC(=O)Cc2ccccc2)c1	20	0	-22	2	2	-0.2	x
COc1ccc(/C=c2\s/c(=C/C(=O)c3ccc(C)cc3)[nH]c2=O)cc1OC	100*	3	-5	1	37	-6.6	i
OC(CC#CCN1CCCC1)(c1ccccc1)c1ccccc1	11	2	6	-2	x	2.1	x
CCOC(=O)c1c(NC(C)=O)sc2c(O)cccc12	33	-3	4	1	-10	-0.56	x
COc1cc(/C=N\NC(=O)CN2CCOCC2)ccc1OCC(=O)Nc1ccc(C)c(C)c1	28	1	-9	2	8	-0.12	x
CCOC(=O)c1cnc2c(F)ccc(F)c2c1Sc1ccccc1	35	6	-9	5	x	-4*	+
Cn1c(=O)c(Nc2ccc(Cl)cc2)c2c3c(cccc31)C(=O)c1ccccc1-2	43	1	41	-2	3	-4.3	+
Nc1ccc(O)cc1C(=O)OCC(=O)c1ccc(C2CCCCC2)cc1	39	x	12	x	60*	-3.5*	+
COc1cc(OC)c2ccc(=O)oc2c1C(CCN1CCCC(C)C1)c1ccc(N(C)C)cc1 (stereo unspecified)	20	4	28	-1	x	-0.34	x
COc1ccc(C=NNC(=O)c2cc(C)oc2C)cc1O	x	3	x	3	x	x	x
COCCCN(C(=O)CCSc1ccc(F)cc1)c1c(N)n(Cc2ccccc2)c(=O)[nH]c1=O	x	0	6	-2	x	x	x
SMILES	CHOP inhibitor	UPR CHOP act	T cruzi repl	XBP1 UPR activ	Lmaj promast	Dynein transport	Dynein inh conf
CN(C)C(CNC(=O)c1cc(S(=O)(=O)N(C)Cc2ccccc2)ccc1Cl)c1ccco1 (stereo unspecified)	x	3	5	-5	x	x	x
O=C(CCc1ccc(S(=O)(=O)NC2CCCCC2)cc1)NCc1cccnc1	-16	1	-15	-2	14	1.4	x
CCC(=O)N1CCN(c2ccc(NC(=O)c3ccc([N+](=O)[O-])o3)cc2)CC1	22	x	72*	x	100*	-4*	+
CC(=O)NC(=O)Nc1sc(=S)n(C)c1C	-14	-3	-8	2	4	0.65	x
N#CC(C#N)=C1C=CC=CN1/C(=C\c1ccco1)C(=O)c1ccccc1	110*	x	x	x	46	-3.8*	+
CC(=O)/C=C1/C(=O)Nc2ccccc21	4	1	24	6	94*	-5.6*	+
O=C(CCSc1ccccn1)c1ccccc1	3	2	19	-4	77*	-4*	i
CCCCCCCOC(=O)C[N+](C)(C)CCOC1CC2CCC1(C)C2(C)C (stereo unspecified)	93*	x	62*	x	100*	-4.6*	i
C=C(CCC(=O)c1ccccc1)C(=O)c1ccccc1	-8	x	-43	x	100*	-3.8*	+
Cc1nnc(NC(=O)c2ccc(S(=O)(=O)N3CCc4ccccc4C3)cc2)o1	15	-1	-6	1	-6	0.71	x
CCOc1nc(C)cc(C)c1S(=O)(=O)c1cccc(C)c1	15	1	13	2	19	-0.38	x
COCCOC(=O)/C(=C\c1cc(C(C)(C)C)c(O)c(C(C)(C)C)c1)C(C)=O	-8	5	10	1	x	-5.3*	+
COCCCn1c(O)c(/C=C2\N=C(C#N)C(=Nc3ccc(C)cc3)O2)sc1=S	-6	14	5	8	x	-6.4	+
c1cncc(-c2nc(-c3ccco3)cs2)c1	-55	3	7	5	-2	-4.5*	i
O=C(NC1CCCCC1)C(c1cccnc1)N(C(=O)CCl)c1ccc(F)cc1 (stereo unspecified)	88*	x	6	x	78*	-4.4*	+
COc1cc(/C=C/C(=O)c2ccc(C)c([N+](=O)[O-])c2)cc(OC)c1O	-26	8	-24	-1	79*	-3.8*	u
CC1CCCN(S(=O)(=O)c2ccc(NC(=O)CN3C(=O)NC(C)(c4ccccc4)C3=O)cc2)C1 (stereo unspecified)	x	1	-12	0	x	x	x
O=C(Nc1ccc(N2CCCC2)c(Cl)c1)c1ccc([N+](=O)[O-])o1	-29	x	x	x	101*	-4*	+
CCOc1ccc(-n2cc(-c3ccc(OC)c(OC)c3)[nH]c2=S)cc1	-4	4	-11	1	-7	-1.1	x
O=C1/C(=C\c2cccs2)N=C(c2cccs2)N1Nc1ccccc1	46	0	19	-4	4	0.21	x
Cc1ccc2nc3c(cc2c1)CN(Cc1ccco1)C(=NCC1CCCO1)S3 (stereo unspecified)	-56	0	39	-1	40	-0.5	x
